In the library only some 5.2% were active in any assay of this set; here they are far more common.
M18AAP inhibitor: blocks P. falciparum M18 aspartyl aminopeptidase | recombinant PfM18AAP, H-Glu-NHMec fluorogenic cleavage | inhibition, % at 7.35 µM | hit rate 1.2% among 290,000 | AID 1822;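 active = inhibition above the campaign mean inhibition over all tested compounds plus 3 SD, cut at about 28% in these data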;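 also: 0% = plate median of test compound wells and 100% = 2 mM ZnCl2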
HCV core dimer: HCV core protein dimerization inhibition. TR-FRET GST/Flag-core106 dimerization, 1536-well. inhibition, % at 5 µM. hit rate 0.33% among 300,000. AID 1899;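 active = inhibition above the mean of all tested compounds plus 3 SD, set per screening campaign, cut at about 45% in these data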
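Material: Tagged HCV core106 pair (GST and Flag) | Amount: GST-core106 13.5 nM, Flag-core106 17 nM | Medium: KF-containing HEPES buffer, pH 7.45, DTT, CHAPS, BSA | Reagent: Eu donor and XL665 acceptor anti-tag antibodies | Schedule: 4 h at 22.5 °C | Technique: Time-resolved FRET, ex 340 nm, em 617 and 671 nm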
HCV NS3 hel inh: blocks Hepatitis C virus NS3 helicase unwinding; NS3 helicase DNA unwinding, Cy5 molecular beacon fluorescence; inhibition, % at 10.9 µM; hit rate 0.56% among 290,000; AID 1800;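 active = inhibition above the mean of all tested compounds plus 3 SD, set per campaign, cut at about 35% in these data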;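 also: 0% = DMSO wells and 100% = thioflavine S control wells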
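assay system = NS3 helicase fragment of HCV | buffer or medium = MOPS pH 6.5, MgCl2, DTT, Tween20, BSA | timing = 60 min unwinding reaction at 25 °C after ATP addition | signal = Cy5 beacon fluorescence read at start and 1 h | read-out basis = % inhibition of unwinding | control set = low DMSO, high thioflavine S at 110 µM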
EBNA-1 inh: blocks EBNA-1 binding to DNA; EBNA-1 DNA binding, fluorescence polarization; hit rate 0.34% among 300,000; AID 1950; inhibition, % at 14.8 µM; in the data active = inhibition above about 28%
ALR inh: blocks human ALR sulfhydryl oxidase activity. purified ALR, DTT oxidation, H2O2 HRP-luminol luminescence. inhibition, % (test concentration not listed). hit rate 3.8% among 290,000. AID 485317;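 active = mean replicate inhibition above about 79%, with every replicate also reaching it, limit read from the data; inconclusive = only one of the two criteria met; inactive = mean below limit and not every replicate reaching it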
Target sequence (P55789 whole entry, looked up): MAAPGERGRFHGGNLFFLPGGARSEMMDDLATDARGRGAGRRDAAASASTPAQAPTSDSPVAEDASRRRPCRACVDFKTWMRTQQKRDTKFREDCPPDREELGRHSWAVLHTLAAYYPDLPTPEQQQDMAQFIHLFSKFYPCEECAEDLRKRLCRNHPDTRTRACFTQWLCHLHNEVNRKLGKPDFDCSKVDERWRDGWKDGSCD
ZTA DNA inh: blocks Epstein-Barr virus ZTA, an EBNA-1 counter-screen. P03206. ZTA-DNA binding, fluorescence polarization. inhibition, % at 11 µM. hit rate 0.15% among 320,000. AID 2234; in the data active = inhibition above about 33%
Target sequence (P03206 whole entry, looked up): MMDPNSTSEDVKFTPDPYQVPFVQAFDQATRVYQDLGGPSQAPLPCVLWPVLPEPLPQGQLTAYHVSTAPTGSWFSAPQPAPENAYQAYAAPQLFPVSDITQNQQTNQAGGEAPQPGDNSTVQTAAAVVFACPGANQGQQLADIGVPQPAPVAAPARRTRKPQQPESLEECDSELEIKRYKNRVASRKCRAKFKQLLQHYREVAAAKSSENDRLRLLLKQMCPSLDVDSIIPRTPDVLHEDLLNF
Starred values were filed as active, the others as inactive; ? = inconclusive; . = no result shown.

SMILES	M18AAP inhibitor	HCV core dimer	HCV NS3 hel inh	EBNA-1 inh	ALR inh	ZTA DNA inh
Nc1ccc(Nc2ccccc2)c(Cl)c1	-47.4	-10.4	-14.2	4.8	99.6*	-3.4
O=C(NCc1cccc(F)c1)C1CCN(C(=O)c2sccc2-n2cccc2)CC1	-0.6	-0.9	6.0	-2.9	-3.0	-2.5
CS(=O)(=O)c1ccc2nc(N)sc2c1	-9.3	-1.9	-4.0	-6.3	-5.7	-3.5
Fc1ccc(-n2c(CN3CCCCC3)n[nH]c2=S)cc1	16.8	1.1	14.0	-8.1	86.9*	3.8
CNS(=O)(=O)c1cc(S(=O)(=O)NC)c2cccc3c2c1NC3=O	2.0	-9.5	22.9	-9.9	-5.0	-9.5
Fc1ccc(C(CCNCc2ccccn2)c2ccc(Cl)cc2)cc1 (stereo not drawn)	9.5	-12.1	-44.0	0.2	.	-2.8
COc1ccc(C(=O)COC(=O)c2cccc(-n3cnnn3)c2)c(OC)c1	.	15.7	.	13.8	-0.7	-8.0
O=C1CSC(c2cccnc2)N1c1ccc(F)cc1 (stereo not drawn)	-6.5	3.9	1.7	8.2	99.1*	6.7
COc1ccccc1NCC(O)Cn1c2ccccc2c2ccccc21 (stereo not drawn)	13.8	-7.6	-20.8	14.6	87.3*	6.5
OCCNc1nc(Nc2ccc(O)cc2)nc2ccccc12	-0.7	-7.3	-11.3	-10.8	98.8*	-7.5
CCN(CC)c1ccc(C(=S)NC2CCCCC2)cc1	0.9	1.7	-4.4	-8.2	.	-11.7
COc1cc(NCCCCCCCN)c2ncccc2c1	15.2	-5.9	-10.6	-7.4	96.3*	6.9
CN(C(=O)Cn1c(=O)oc2ccccc21)C1CCCCC1	.	.	.	.	0.6	-10.9
CCCS(=O)(=O)N1CCCC(C(=O)N2CCCCC2)C1 (stereo not drawn)	6.7	3.1	-1.7	-0.7	.	-9.8
C/C(=N\NS(=O)(=O)c1ccc(Br)cc1)c1ccc2c(c1)OCO2	-2.2	0.5	-7.7	4.2	30.9	0.4
O=C(CSc1nc(Cc2ccccc2)nc2ccccc12)c1ccc2c(c1)OCCO2	0.1	15.4	-7.8	7.8	99.0*	-1.8
CC(=O)Nc1ccc(N2C(=O)CSC2c2cccc(Br)c2)cc1 (stereo not drawn)	9.4	-10.9	12.4	3.6	65.7	-14.8
CC#CCCCC(=O)Nc1cccc(C(=O)O)c1	-2.2	-3.6	5.0	2.2	89.9*	6.1
Cc1cccc(NC(=O)c2sc3nc(N)c(C#N)cc3c2N)c1	28.1*	-0.6	-1.9	-14.7	19.7	5.2
CCOc1cc(/C=N/O)cc(Br)c1OCC	-9.1	-2.4	0.4	-1.5	2.6	4.5
Cn1c(SCC(=O)Nc2ccc3[nH]c(=O)[nH]c3c2)nnc1-c1ccc(F)cc1	2.9	-4.2	-3.5	-5.4	99.0*	-24.5
CSCc1ccc(C(=O)NC(C)c2cnn(-c3ccccn3)c2C)o1 (stereo not drawn)	-2.5	-11.2	11.4	-2.8	90.0*	-7.1
CC1CCCN(CCCCOc2cccc(Br)c2)C1 (stereo not drawn)	-5.1	-2.8	-9.7	5.3	-4.4	5.5
CCc1ccc(NC(=O)COC(=O)CN2C(=O)COc3ccccc32)cc1	6.5	-4.9	7.8	4.7	-8.8	-15.4
Cc1cc(NC(=O)COC(=O)C2CC(=O)N(c3ccccc3Cl)C2)no1 (stereo not drawn)	3.4	-5.6	4.3	-9.7	5.0	16.4
SMILES	M18AAP inhibitor	HCV core dimer	HCV NS3 hel inh	EBNA-1 inh	ALR inh	ZTA DNA inh
Oc1ccccc1CN1CCCC(N2CCc3ccccc3C2)C1 (stereo not drawn)	7.1	5.8	-6.8	-3.8	11.0	12.7
Cc1occc1C(=O)Nc1ccc2c(c1)CCC2	3.1	-0.9	0.6	-10.0	96.2*	-24.3
NNC(=O)c1cc2ccccc2cc1O	-1.1	-8.8	28.1	4.0	1.6	-25.2
NC(=O)C1CCCCc2c1[nH]c1ccc(Cl)cc21 (stereo not drawn)	0.6	.	-0.8	.	97.8*	.
COc1ccccc1CC(=O)Nc1ccccc1O	-0.2	0.9	4.4	2.1	89.4*	0.6
Cc1cccc(C)c1NC(=O)CNC(=O)C1CC(=O)N(Cc2ccccc2)C1 (stereo not drawn)	.	-2.0	.	5.8	.	11.6
COc1ccc(C(=O)C(C)OC(=O)CCN2C(=O)C3CC=CCC3C2=O)cc1 (stereo not drawn)	.	.	.	.	0.6	-1.2
O=C(c1ccccc1-c1ncc[nH]1)N1CCCC(Nc2ccc(F)cc2)C1 (stereo not drawn)	2.4	2.3	0.5	14.5	98.5*	11.0
Cc1ccc(C)c(NC(=O)CSc2nc3c(c(=O)n2C)SC(C)C3)c1 (stereo not drawn)	1.5	22.3	7.0	6.8	47.7	2.3
COC(=O)c1nc(NC(=O)c2cc(OC)c(OC)c(OC)c2)n[nH]1	2.0	-13.1	12.9	1.8	98.0*	0.3
Cc1cccc(-c2nc(CSCC(=O)NCCCN3CCOCC3)c(C)o2)c1	-12.0	2.6	-13.9	-11.3	99.4*	1.5
Oc1ccc(-c2n[nH]c(=S)n2Cc2ccccc2)cc1	24.2	-1.3	1.7	0.1	97.3*	4.6
COc1ccc(CCNC(=O)c2cc(S(=O)(=O)N3CCOCC3)ccc2F)cc1	.	.	.	.	-1.7	-19.5
O=C(Cc1ccc(Cl)cc1)N1CCN(c2ccccc2)CC1	2.7	8.1	5.4	4.2	87.8*	-2.7
CCCC(=O)OCCNc1cc(Sc2nccn2C)c2nonc2c1[N+](=O)[O-]	-27.2	4.3	-9.1	2.5	96.6*	0.9
Cc1ccc(NCc2nnc(SCC(=O)c3ccccc3)n2Cc2ccco2)c(C)c1	-14.2	63.5*	10.8	2.9	?	-8.4
CC(C)(C)OC(=O)NCC(=O)Oc1cc2oc(=O)cc(-c3ccccc3)c2cc1Cl	-5.7	9.0	4.7	2.7	9.0	-1.2
CC1(C)CC(=O)C(Sc2nnc(-c3ccc(NS(C)(=O)=O)cc3)n2Cc2ccco2)C(=O)C1	-1.1	3.7	-5.3	2.5	91.5*	0.3
COC(=O)c1sc(N2C(=O)C(=O)/C(=C(/O)c3ccc(C)cc3)C2c2ccco2)nc1C (stereo not drawn)	24.1	9.1	26.6	-2.5	92.1*	10.7
Cc1ccccc1N1CCN(C(=O)c2cc(C3CC3)nn2-c2ccccc2)CC1	.	.	.	.	-0.3	8.5
CCc1nnc(NC(=O)CN2CCN(Cc3ccc(F)cc3)CC2)s1	-0.5	-2.2	1.1	9.1	-8.2	16.6
O=C(NCc1cccnc1)C12CC3CC(CC(Cl)(C3)C1)C2	10.6	-25.9	12.7	-6.9	-6.9	-3.8
CCSc1nnc(NC(=O)CSc2sc3c(O)cc(=O)[nH]c3c2C#N)s1	1.0	9.5	17.9	-6.2	69.8	14.0
CCN(CCNS(=O)(=O)c1ccc2c(c1)oc(=O)n2C)c1ccccc1	-7.2	-0.6	-9.5	-1.0	.	-12.1
O=C1OCCC1Sc1nc2ccccc2s1 (stereo not drawn)	-7.7	1.8	-7.4	9.6	98.0*	1.3
CN(C)c1ccc(/C(=N\O)C(F)(F)F)cc1	8.2	0.5	6.5	-8.7	97.5*	5.2
